Assay results reported in ChEMBL document CHEMBL3243991, “Antiinflammatory agents. 1. Synthesis and antiinflammatory activity of 2-amino-3-benzoylphenylacetic acid” (J Med Chem, 1979).

Columns and labels:
Rattus norvegicus [1] = assay: Antiinflammatory activity in fasted male rat assessed as decrease in carrageenan-induced pleural fluid at 10 mg/kg, po after 5 hrs by Evans blue carrageenan pleural effusion assay relative to control; type: functional
How it was run: (§1)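 Evans blue carrageenan pleural effusion assay, run by sequential analysis. Screened first at 316 mg/kg orally alongside acetylsalicylic acid at the same dose; active agents were retested in 6 rats at one or two doses against phenylbutazone. Given by gavage (10 mL/kg) in water with 0.5% Tween 80. Pleural fluid measured in mL ± SD; % decrease taken versus vehicle control.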

Rattus norvegicus [2] = assay: Antiinflammatory activity in fasted male rat assessed as decrease in carrageenan-induced pleural fluid at 50 mg/kg, po after 5 hrs by Evans blue carrageenan pleural effusion assay relative to control; type: functional; how it was run: as §1
Rattus norvegicus [3] = assay: Antiinflammatory activity in fasted male rat assessed as decrease in carrageenan-induced pleural fluid at 100 mg/kg, po after 5 hrs by Evans blue carrageenan pleural effusion assay relative to control; type: functional; how it was run: as §1
Rattus norvegicus [4] = assay: Antiinflammatory activity in fasted male rat assessed as decrease in carrageenan-induced pleural fluid at 0.8 mg/kg, po after 5 hrs by Evans blue carrageenan pleural effusion assay relative to control; type: functional; conditions: for inhibition in vivo at 0.8 mg/kg: Rattus norvegicus, Pleural fluid, po, 5 h; how it was run: as §1
Rattus norvegicus [5] = assay: Antiinflammatory activity in fasted male rat assessed as decrease in carrageenan-induced pleural fluid at 4 mg/kg, po after 5 hrs by Evans blue carrageenan pleural effusion assay relative to control; type: functional; conditions: for inhibition in vivo at 4 mg/kg: Rattus norvegicus, Pleural fluid, po, 5 h; how it was run: as §1
Rattus norvegicus [6] = assay: Antiinflammatory activity against adjuvant-induced arthritis in Lewis Wistar rat assessed as change in 11 day edema volume in adjuvant uninjected foot at 0.03 mg/kg, po treated once daily on days 18 to 22 and […]; type: functional
How it was run: (§2)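 Therapeutic regimen in the adjuvant-induced arthritic rat model: compound given once daily on days 18-22 and 25-28. Dosed by gavage (10 mL/kg) as a solution or suspension in water containing 0.5% Tween 80. Groups of 8 rats (one group of 7), with vehicle-dosed negative and positive controls. Injected- and uninjected-foot edema (mL ± SD) and body-weight change (g ± SD) recorded over 11 days; p < 0.05 flagged.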

Rattus norvegicus [7] = assay: Antiinflammatory activity against adjuvant-induced arthritis in Lewis Wistar rat assessed as change in 11 day edema volume in adjuvant uninjected foot at 0.316 mg/kg, po treated once daily on days 18 to 22 and […]; type: functional; how it was run: as §2
Rattus norvegicus [8] = assay: Antiinflammatory activity against adjuvant-induced arthritis in Lewis Wistar rat assessed as change in 11 day edema volume in adjuvant uninjected foot at 3.16 mg/kg, po treated once daily on days 18 to 22 and […]; type: functional; how it was run: as §2
Rattus norvegicus [9] = assay: Toxicity in adjuvant-induced arthritis Lewis Wistar rat model assessed as change in 11 day weight at 0.03 mg/kg, po treated once daily on days 18 to 22 and […]; type: organism-based; design: dose 0.03 mg/kg, route oral; conditions: in vivo, 264 h; how it was run: as §2
Rattus norvegicus [10] = assay: Toxicity in adjuvant-induced arthritis Lewis Wistar rat model assessed as change in 11 day weight at 0.316 mg/kg, po treated once daily on days 18 to 22 and […]; type: organism-based; design: dose 0.316 mg/kg, route oral; conditions: in vivo, 264 h; how it was run: as §2
Rattus norvegicus [11] = assay: Toxicity in adjuvant-induced arthritis Lewis Wistar rat model assessed as change in 11 day weight at 3.16 mg/kg, po treated once daily on days 18 to 22 and […]; type: organism-based; design: dose 3.16 mg/kg, route oral; conditions: in vivo, 264 h; how it was run: as §2
Rattus norvegicus [12] = assay: Antiinflammatory activity against adjuvant-induced arthritis in Lewis Wistar rat assessed as change in 11 day edema volume in adjuvant injected foot at 0.316 mg/kg, po treated once daily on days 18 to 22 and […]; type: functional; how it was run: as §2
Rattus norvegicus [13] = assay: Antiinflammatory activity against adjuvant-induced arthritis in Lewis Wistar rat assessed as change in 11 day edema volume in adjuvant injected foot at 3.16 mg/kg, po treated […]; type: functional
Rattus norvegicus [14] = assay: Antiinflammatory activity against adjuvant-induced arthritis in Lewis Wistar rat assessed as potency in adjuvant injected foot treated po once daily on days 18 to 22 and 25 to 28 relative to phenylbutazone
Rattus norvegicus [15] = assay: Antiinflammatory activity against adjuvant-induced arthritis in Lewis Wistar rat assessed as potency in adjuvant uninjected foot treated po once daily on days 18 to 22 and 25 to 28 relative to phenylbutazone
Rattus norvegicus [16] = assay: Antiinflammatory activity against adjuvant-induced arthritis in Lewis Wistar rat assessed as change in 11 day edema volume in adjuvant injected foot at 0.03 mg/kg, po treated once daily on days 18 to 22 and 25 to 28
Rattus norvegicus [17] = assay: Antiinflammatory activity against adjuvant-induced arthritis in Lewis Wistar rat assessed as change in 11 day edema volume in adjuvant injected foot at 0.0031 mg/kg, po treated once daily on days 18 to 22 and […]; type: functional; how it was run: as §2
Rattus norvegicus [18] = assay: Antiinflammatory activity against adjuvant-induced arthritis in Lewis Wistar rat assessed as change in 11 day edema volume in adjuvant injected foot at 0.0316 mg/kg, po treated […]; type: functional
Rattus norvegicus [19] = assay: Antiinflammatory activity against adjuvant-induced arthritis in Lewis Wistar rat assessed as change in 11 day edema volume in adjuvant uninjected foot at 0.0031 mg/kg, po […]; type: functional
Rattus norvegicus [20] = assay: Antiinflammatory activity against adjuvant-induced arthritis in Lewis Wistar rat assessed as change in 11 day edema volume in adjuvant uninjected foot at 0.0316 mg/kg, po treated once daily on days 18 to 22 and […]; type: functional; how it was run: as §2
Rattus norvegicus [21] = assay: Toxicity in adjuvant-induced arthritis Lewis Wistar rat model assessed as change in 11 day weight at 0.0031 mg/kg, po treated once daily on days 18 to 22 and 25 to 28; conditions: in vivo, 264 h
Rattus norvegicus [22] = assay: Toxicity in adjuvant-induced arthritis Lewis Wistar rat model assessed as change in 11 day weight at 0.0316 mg/kg, po treated once daily on days 18 to 22 and 25 to 28; conditions: in vivo, 264 h
Rattus norvegicus [23] = assay: Antiinflammatory activity in fasted male rat assessed as decrease in carrageenan-induced pleural fluid at 2 mg/kg, po after 5 hrs by Evans blue carrageenan pleural effusion assay relative to control; type: functional; how it was run: as §1
Rattus norvegicus [24] = assay: Antiinflammatory activity in fasted male rat assessed as decrease in carrageenan-induced pleural fluid at 20 mg/kg, po after 5 hrs by Evans blue carrageenan pleural effusion assay relative to control; type: functional; how it was run: as §1
Rattus norvegicus [25] = assay: Antiinflammatory activity against adjuvant-induced arthritis in Lewis Wistar rat assessed as change in 11 day edema volume in adjuvant uninjected foot at 10 mg/kg, po […]; type: functional
Rattus norvegicus [26] = assay: Antiinflammatory activity against adjuvant-induced arthritis in Lewis Wistar rat assessed as change in 11 day edema volume in adjuvant uninjected foot at 31.6 mg/kg, po treated once daily on days 18 to 22 and […]; type: functional; how it was run: as §2
Rattus norvegicus [27] = assay: Toxicity in adjuvant-induced arthritis Lewis Wistar rat model assessed as change in 11 day weight at 10 mg/kg, po treated once daily on days 18 to 22 and […]; type: organism-based; design: dose 10 mg/kg, route oral; conditions: in vivo, 264 h; how it was run: as §2
Rattus norvegicus [28] = assay: Antiinflammatory activity against adjuvant-induced arthritis in Lewis Wistar rat assessed as change in 11 day edema volume in adjuvant injected foot at 10 mg/kg, po treated once daily on days 18 to 22 and […]; type: functional; how it was run: as §2
Rattus norvegicus [29] = assay: Antiinflammatory activity against adjuvant-induced arthritis in Lewis Wistar rat assessed as change in 11 day edema volume in adjuvant injected foot at 31.6 mg/kg, po treated […]; type: functional
Rattus norvegicus [30] = assay: Toxicity in adjuvant-induced arthritis Lewis Wistar rat model assessed as change in 11 day weight at 31.6 mg/kg, po treated once daily on days 18 to 22 and 25 to 28; conditions: in vivo, 264 h
Liver microsome = assay: Drug metabolism in rat liver microsomes assessed as recovery as total extract radioactivity by TLC; type: ADME
How it was run: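 14C-labeled substrate (10 mg) was sonicated into 30 mL of 0.1 M Na+/K+ phosphate buffer, pH 7.4. The mixture was extracted with three portions of ether, extract radioactivity recovery was determined, and TLC was run immediately (acetone/CHCl3 2:98).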

Rattus norvegicus [31] = assay: Antiinflammatory activity in fasted male rat assessed as decrease in carrageenan-induced pleural fluid at 60 mg/kg, po after 5 hrs by Evans blue carrageenan pleural effusion assay relative to control; type: functional; how it was run: as §1
Rattus norvegicus [32] = assay: Antiinflammatory activity in fasted male rat assessed as decrease in carrageenan-induced pleural fluid at 300 mg/kg, po after 5 hrs by Evans blue carrageenan pleural effusion assay relative to control; type: functional; how it was run: as §1
Rattus norvegicus [33] = assay: Antiinflammatory activity in fasted male rat assessed as decrease in carrageenan-induced pleural fluid at 316 mg/kg, po after 5 hrs by Evans blue carrageenan pleural effusion assay relative to control; type: functional; how it was run: as §1

## O=C(c1ccccc1)c1cccc2c1NCC2
Rattus norvegicus [1]
  inhibition in vivo at 10 mg/kg: 14.5%
Rattus norvegicus [2]
  inhibition in vivo at 50 mg/kg: 35.5%

## O=C(O)c1cccc2c1NCC2
Rattus norvegicus [3]
  inhibition in vivo at 100 mg/kg: 12.6%

## CCOC(=O)Cc1cccc(C(=O)c2ccccc2)c1N
Rattus norvegicus [4]
  inhibition in vivo at 0.8 mg/kg: 26.9%
Rattus norvegicus [5]
  inhibition in vivo at 4 mg/kg: 37.3%
Rattus norvegicus [6]
  Activity: 0.6 mL
Rattus norvegicus [7]
  Activity: 0.1 mL
Rattus norvegicus [8]
  Activity: -0.1 mL
Rattus norvegicus [9]
  Activity: 11 g
Rattus norvegicus [10]
  Activity: 10 g
Rattus norvegicus [11]
  Activity: 13 g
Rattus norvegicus [12]
  Activity: -0.1 mL
Rattus norvegicus [13]
  Activity: -0.6 mL
Rattus norvegicus [14]
  fold change (FC): 10.9
Rattus norvegicus [15]
  fold change (FC): 5.1
Rattus norvegicus [16]
  Activity: 0.4 mL

## Nc1c(CC(=O)[O-])cccc1C(=O)c1ccccc1.[Na+] [AMFENAC SODIUM]
Rattus norvegicus [4]
  inhibition (INH): 11.1%
Rattus norvegicus [5]
  inhibition (INH): 33.3%
Rattus norvegicus [17]
  Activity: 0.2 mL
Rattus norvegicus [18]
  Activity: 0.2 mL
Rattus norvegicus [7]
  Activity: -0.2 mL
Rattus norvegicus [19]
  Activity: 0.6 mL
Rattus norvegicus [20]
  Activity: 0.4 mL
Rattus norvegicus [10]
  Activity: 3 g
Rattus norvegicus [12]
  Activity: -0.3 mL
Rattus norvegicus [21]
  Activity: 12 g
Rattus norvegicus [22]
  Activity: 6 g
Rattus norvegicus [14]
  fold change (FC): 14.2
Rattus norvegicus [15]
  fold change (FC): 23.9

## CCCCC1C(=O)N(c2ccccc2)N(c2ccccc2)C1=O [PHENYLBUTAZONE]
Rattus norvegicus [1]
  inhibition in vivo at 10 mg/kg: 10.5%
Rattus norvegicus [2]
  inhibition in vivo at 50 mg/kg: 24.2%
Rattus norvegicus [23]
  inhibition in vivo at 2 mg/kg: 0%
Rattus norvegicus [24]
  inhibition in vivo at 20 mg/kg: 19.4%
Rattus norvegicus [3]
  inhibition in vivo at 100 mg/kg: 31%
Rattus norvegicus [7]
  Activity: 0.4 mL
Rattus norvegicus [8]
  Activity: 0 mL
Rattus norvegicus [25]
  Activity: -0.2 mL
Rattus norvegicus [26]
  Activity: -0.4 mL
Rattus norvegicus [10]
  Activity: 8 g
Rattus norvegicus [11]
  Activity: 8 g
Rattus norvegicus [27]
  Activity: 20 g
Rattus norvegicus [12]
  Activity: 0.4 mL
Rattus norvegicus [13]
  Activity: -0.3 mL
Rattus norvegicus [28]
  Activity: -0.5 mL
Rattus norvegicus [29]
  Activity: -0.9 mL
Rattus norvegicus [30]
  Activity: 26 g

## O=C(c1cccc2c1NCC2)[14c]1[14cH][14cH][14cH][14cH][14cH]1
Liver microsome
  Drug recovery: 49%

## Nc1c(CC(=O)O)cccc1C(=O)c1ccccc1 [AMFENAC]
Rattus norvegicus [4]
  inhibition in vivo at 0.8 mg/kg: 10.3%
Rattus norvegicus [5]
  inhibition in vivo at 4 mg/kg: 33.8%

## O=C1Cc2cccc(C(=O)c3ccccc3)c2N1
Rattus norvegicus [31]
  inhibition in vivo at 60 mg/kg: 11.1%
Rattus norvegicus [32]
  inhibition in vivo at 300 mg/kg: 17.5%

## O=C1Nc2c(cccc2C(=O)c2ccccc2)C1=O
Rattus norvegicus [33]
  inhibition in vivo at 316 mg/kg: 18.4%

## O=C(c1ccccc1)c1cccc2cc[nH]c12
Liver microsome
  Drug recovery: 16%

## CC(=O)Oc1ccccc1C(=O)O [ASPIRIN]
Rattus norvegicus [33]
  inhibition in vivo at 316 mg/kg: 31.6%
